Consider two molecules from publication PMC2677731 (Molecular cell, 2009).

Assay [1] deals with human genome (ENCODE array). The experiment in a line: ChIP-chip, ENCODE tiled arrays. It is filed as cell-based. The settings on record: doxorubicin treatment. In short, it runs like this:
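ChIP DNA from human cells expressing wild-type or ΔPHD2 JADE1L, with or without doxorubicin, was amplified, labelled and hybridised to […] human ENCODE tiled arrays. Analysis followed the array maker's standard protocol. Significant binding peaks were counted by position on the gene body, or by distance from TSS/TES when outside coding regions.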

The test system of a further assay is native chromatin. Nature of the assay: Chromatin pull-down, yeast wild type native chromatin. The format is binding. The note with it: H3-tail dependent, western blot. In short, it runs like this:
(§1)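 Immunopurified JADE1L or JADE1S complexes from co-transfected cells, normalised by gel, were incubated with purified native chromatin. Chromatin came from yeast (wild type or set1, lacking H3K4me) or from human cells.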

The next assay has as its system human native chromatin. Nature of the assay: Chromatin pull-down, human native chromatin. The format is binding. The gist of the method:
as §1

The subject of assay [2] is native wild type chromatin. The experiment in a line: HAT assay on wild type yeast native chromatin. It is filed as biochemical. The note with it: chromatin 500 ng, fluorography. The gist of the method:
(§2)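 For acetyltransferase reactions, wild-type or mutant JADE1 complexes were immunopurified from co-transfected cells. They were incubated with 500 ng of native chromatin purified from yeast cells. Assays otherwise followed an earlier published protocol.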

The subject of the next assay is set1 chromatin. The experiment in a line: HAT assay on set1. The format is biochemical, yeast. The settings on record: chromatin 500 ng, lacking H3K4me. In short, it runs like this: as §2
The test system of the next assay is endogenous chromatin. Nature of the assay: In vivo association with endogenous chromatin. It is filed as cell-based. The gist of the method: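 Tagged JADE1L or JADE1S complexes, wild-type or mutant, were immunopurified from co-transfected human cells. Co-purifying endogenous core histones and complex subunits were resolved by gel staining. Western blots with specific antibodies, including for H3K36me3, followed.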

“Also recorded” adds a separate entry of the source.

As to `COc1cccc2c1C(=O)c1c(O)c3c(c(O)c1C2=O)C[C@@](O)(C(=O)CO)C[C@@H]3O[C@H]1C[C@H](N)[C@H](O)[C@H](C)O1` [doxorubicin], the “JADE1L binding at menin gene” value in assay [1] was “seems to be induced”.

B1: JADE1S: natural smaller 509 amino acid-protein produced by an abundant mRNA splice variant; dimeric complex with HBO1 (protein)
chain: MKRGRLPSSSEDSDDNGSLSTTWSQNSRSQHRRSSCSRHEDRKPSEVFRTDLITAMKLHDSYQLNPDEYYVLADPWRQEWEKGVQVPVSPGTIPQPVARVVSEEKSLMFIRPKKYIVSSGSEPPELGYVDIRTLADSVCRYDLNDMDAAWLELTNEEFKEMGMPELDEYTMERVLEEFEQRCYDNMNHAIETEEGLGIEYDEDVVCDVCQSPDGEDGNEMVFCDKCNICVHQACYGILKVPEGSWLCRTCALGVQPKCLLCPKKGGAMKPTRSGTKWVHVSCALWIPEVSIGSPEKMEPITKVSHIPSSRWALVCSLCNEKFGASIQCSVKNCRTAFHVTCAFDRGLEMKTILAENDEVKFKSYCPKHSSHRKPEESLGKGAAQENGAPECSPRNPLEPFASLEQNREEAHRVSVRKQKLQQLEDEFYTFVNLLDVARALRLPEEVVDFLYQYWKLKRKVNFNKPLITPKKDEEDNLAKREQDVLFRRLQLFTHLRQDLERVMIDTDTL
With B1, in the assay with native chromatin, the “binding to yeast native chromatin” value is “efficiently pulled down yeast chromatin”. Besides, in the assay with human native chromatin, the “binding to H3K36me3-containing human chromatin in vitro” value was “can bind H3K36me3-containing chromatin in vitro”. Besides, the “HAT activity on wild type yeast chromatin” value in assay [2] is given as “much less active than the JADE1L complex”. For the same molecule, in the assay on set1 chromatin, the “HAT activity on set1 yeast chromatin” value is listed as “highly active; also recorded: equivalent acetyltransferase activity”. The “co-purification of core histones” value in the assay with endogenous chromatin (immunopurified complexes, gel staining) is on record as “a full set of core histones co-purified”. Also, the “level of H3K36me3-containing chromatin bound in vivo” value with endogenous chromatin (western blot, relative to JADE1L) was “much higher; also recorded: significantly more H3K36me3 signal”.
